Data published in ChEMBL document CHEMBL3400094, “Synthesis and SAR study of potent and selective PI3Kδ inhibitors” (Bioorg Med Chem Lett, 2015).

How the values were obtained:
[1] = molecular target: Phosphatidylinositol 4,5-bisphosphate 3-kinase catalytic subunit beta isoform (Homo sapiens, UniProt P42338); experiment: Inhibition of PI3Kbeta (unknown origin) by biochemical Alphascreen assay
[2] = molecular target: T1, Phosphatidylinositol 4,5-bisphosphate 3-kinase catalytic subunit delta isoform (Homo sapiens, UniProt O00329); experiment: Inhibition of PI3Kdelta (unknown origin) assessed as inhibition of AKT phosphorylation by cell-based HTRF assay
T1 sequence (O00329 whole entry): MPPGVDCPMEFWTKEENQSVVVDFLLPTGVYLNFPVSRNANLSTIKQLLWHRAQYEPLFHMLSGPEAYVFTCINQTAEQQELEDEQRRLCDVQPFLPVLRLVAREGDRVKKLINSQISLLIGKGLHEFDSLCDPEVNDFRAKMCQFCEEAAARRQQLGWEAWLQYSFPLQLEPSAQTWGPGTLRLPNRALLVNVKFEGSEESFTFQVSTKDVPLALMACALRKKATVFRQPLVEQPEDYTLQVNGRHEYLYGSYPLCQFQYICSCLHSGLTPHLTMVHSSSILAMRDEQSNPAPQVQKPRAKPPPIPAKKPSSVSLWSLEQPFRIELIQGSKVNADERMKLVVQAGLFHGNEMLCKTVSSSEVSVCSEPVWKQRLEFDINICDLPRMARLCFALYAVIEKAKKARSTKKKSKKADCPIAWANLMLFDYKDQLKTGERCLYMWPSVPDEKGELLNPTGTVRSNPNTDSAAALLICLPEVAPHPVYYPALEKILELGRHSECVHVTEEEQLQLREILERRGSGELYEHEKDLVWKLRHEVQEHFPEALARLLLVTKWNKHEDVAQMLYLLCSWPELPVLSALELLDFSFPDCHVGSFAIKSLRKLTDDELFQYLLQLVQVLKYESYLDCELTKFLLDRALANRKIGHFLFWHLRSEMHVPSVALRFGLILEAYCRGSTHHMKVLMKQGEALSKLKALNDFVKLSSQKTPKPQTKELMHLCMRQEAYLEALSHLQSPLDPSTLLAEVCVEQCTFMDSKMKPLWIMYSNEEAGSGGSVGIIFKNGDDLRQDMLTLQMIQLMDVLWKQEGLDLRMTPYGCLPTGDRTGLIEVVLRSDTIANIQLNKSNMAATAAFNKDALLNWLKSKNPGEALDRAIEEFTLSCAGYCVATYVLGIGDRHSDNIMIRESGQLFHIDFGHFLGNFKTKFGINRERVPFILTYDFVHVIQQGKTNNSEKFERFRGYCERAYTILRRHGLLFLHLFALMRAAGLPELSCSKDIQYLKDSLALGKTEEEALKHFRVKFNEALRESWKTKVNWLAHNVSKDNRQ

[3] = molecular target: Phosphatidylinositol 4,5-bisphosphate 3-kinase catalytic subunit alpha isoform (Homo sapiens, UniProt P42336); experiment: Inhibition of PI3Kalpha (unknown origin) by biochemical Alphascreen assay
Phosphatidylinositol 4,5-bisphosphate 3-kinase catalytic subunit alpha isoform, sequence (P42336 whole entry, canonical isoform): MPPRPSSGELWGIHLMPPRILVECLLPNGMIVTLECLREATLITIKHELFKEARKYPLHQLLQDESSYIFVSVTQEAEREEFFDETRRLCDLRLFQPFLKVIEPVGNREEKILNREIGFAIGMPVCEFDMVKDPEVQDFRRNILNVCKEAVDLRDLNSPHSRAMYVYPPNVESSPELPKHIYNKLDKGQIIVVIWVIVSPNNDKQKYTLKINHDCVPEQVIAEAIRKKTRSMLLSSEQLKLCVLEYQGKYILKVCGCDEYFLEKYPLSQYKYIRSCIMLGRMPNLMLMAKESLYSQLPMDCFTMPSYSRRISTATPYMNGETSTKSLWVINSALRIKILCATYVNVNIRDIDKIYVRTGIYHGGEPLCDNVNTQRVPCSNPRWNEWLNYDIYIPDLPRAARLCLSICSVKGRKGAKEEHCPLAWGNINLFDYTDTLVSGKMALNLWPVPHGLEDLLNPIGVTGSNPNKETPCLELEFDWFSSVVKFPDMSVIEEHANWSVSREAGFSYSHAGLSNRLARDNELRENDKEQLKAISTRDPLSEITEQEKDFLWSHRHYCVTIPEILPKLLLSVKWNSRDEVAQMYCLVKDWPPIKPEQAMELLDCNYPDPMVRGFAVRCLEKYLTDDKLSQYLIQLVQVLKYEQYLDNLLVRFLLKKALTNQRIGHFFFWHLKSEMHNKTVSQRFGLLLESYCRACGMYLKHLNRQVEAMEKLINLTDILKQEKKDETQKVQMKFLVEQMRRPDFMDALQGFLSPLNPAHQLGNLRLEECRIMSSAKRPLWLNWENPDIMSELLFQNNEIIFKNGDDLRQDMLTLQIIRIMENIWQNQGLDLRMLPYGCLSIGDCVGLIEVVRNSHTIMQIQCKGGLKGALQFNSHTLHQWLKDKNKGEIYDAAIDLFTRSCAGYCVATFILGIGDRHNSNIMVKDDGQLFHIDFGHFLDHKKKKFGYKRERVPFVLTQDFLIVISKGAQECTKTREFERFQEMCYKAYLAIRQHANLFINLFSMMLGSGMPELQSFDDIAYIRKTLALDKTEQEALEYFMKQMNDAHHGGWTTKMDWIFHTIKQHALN

[4] = molecular target: Phosphatidylinositol 4,5-bisphosphate 3-kinase catalytic subunit gamma isoform (Homo sapiens, UniProt P48736); experiment: Inhibition of PI3Kgamma (unknown origin) by biochemical Alphascreen assay
Phosphatidylinositol 4,5-bisphosphate 3-kinase catalytic subunit gamma isoform, sequence (P48736 whole entry, canonical isoform): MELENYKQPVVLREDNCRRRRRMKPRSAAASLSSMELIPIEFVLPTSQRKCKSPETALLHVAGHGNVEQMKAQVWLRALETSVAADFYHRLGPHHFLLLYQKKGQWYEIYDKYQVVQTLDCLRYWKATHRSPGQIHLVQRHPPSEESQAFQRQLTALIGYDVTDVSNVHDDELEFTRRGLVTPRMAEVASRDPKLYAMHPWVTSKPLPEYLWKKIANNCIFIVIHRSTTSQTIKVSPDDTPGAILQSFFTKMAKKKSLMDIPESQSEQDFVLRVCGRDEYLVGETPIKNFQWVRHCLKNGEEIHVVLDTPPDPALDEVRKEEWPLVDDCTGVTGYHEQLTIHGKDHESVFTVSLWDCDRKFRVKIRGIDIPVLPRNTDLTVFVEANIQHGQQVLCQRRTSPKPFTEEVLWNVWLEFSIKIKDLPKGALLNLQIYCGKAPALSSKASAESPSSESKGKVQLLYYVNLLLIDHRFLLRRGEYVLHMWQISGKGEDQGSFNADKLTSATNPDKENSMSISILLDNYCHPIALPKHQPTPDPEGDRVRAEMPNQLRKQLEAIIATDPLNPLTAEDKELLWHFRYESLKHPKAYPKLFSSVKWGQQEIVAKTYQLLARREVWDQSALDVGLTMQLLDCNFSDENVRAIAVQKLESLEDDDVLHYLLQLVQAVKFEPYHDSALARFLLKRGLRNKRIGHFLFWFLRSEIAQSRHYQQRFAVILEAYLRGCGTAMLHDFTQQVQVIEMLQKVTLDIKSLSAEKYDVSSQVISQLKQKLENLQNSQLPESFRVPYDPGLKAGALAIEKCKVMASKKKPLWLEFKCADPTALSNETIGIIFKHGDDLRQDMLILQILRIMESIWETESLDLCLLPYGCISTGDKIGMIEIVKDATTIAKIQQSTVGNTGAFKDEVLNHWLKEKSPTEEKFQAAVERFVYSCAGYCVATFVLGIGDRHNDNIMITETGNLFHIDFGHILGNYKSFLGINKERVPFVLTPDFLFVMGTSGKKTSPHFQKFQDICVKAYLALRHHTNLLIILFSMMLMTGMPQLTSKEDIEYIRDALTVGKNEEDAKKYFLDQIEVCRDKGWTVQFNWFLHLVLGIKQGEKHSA

[5] = molecular target: T1, Phosphatidylinositol 4,5-bisphosphate 3-kinase catalytic subunit delta isoform; experiment: Inhibition of PI3Kdelta (unknown origin) by biochemical Alphascreen assay
[6] = Metabolic stability assessed as glutathione adduct formation of SO2Me after 30 mins; assay type: ADME; settings: 0.5 h
[7] = Clearance in Sprague-Dawley rat at 0.5 mg/kg, iv and 2 to 10 mg/kg, po; assay type: ADME, organism-based; settings: in vivo
Summary of the method: (§1)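 Male Sprague-Dawley rats, n=3. Compounds formulated for iv dosing at 0.5 mg/kg or oral dosing at 2-10 mg/kg.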

[8] = Oral bioavailability in Sprague-Dawley rat at 2 to 10 mg/kg; assay type: ADME, organism-based; settings: in vivo; summary of the method: as §1

Phosphatidylinositol 4,5-bisphosphate 3-kinase catalytic subunit beta isoform, sequence (P42338 whole entry, canonical isoform): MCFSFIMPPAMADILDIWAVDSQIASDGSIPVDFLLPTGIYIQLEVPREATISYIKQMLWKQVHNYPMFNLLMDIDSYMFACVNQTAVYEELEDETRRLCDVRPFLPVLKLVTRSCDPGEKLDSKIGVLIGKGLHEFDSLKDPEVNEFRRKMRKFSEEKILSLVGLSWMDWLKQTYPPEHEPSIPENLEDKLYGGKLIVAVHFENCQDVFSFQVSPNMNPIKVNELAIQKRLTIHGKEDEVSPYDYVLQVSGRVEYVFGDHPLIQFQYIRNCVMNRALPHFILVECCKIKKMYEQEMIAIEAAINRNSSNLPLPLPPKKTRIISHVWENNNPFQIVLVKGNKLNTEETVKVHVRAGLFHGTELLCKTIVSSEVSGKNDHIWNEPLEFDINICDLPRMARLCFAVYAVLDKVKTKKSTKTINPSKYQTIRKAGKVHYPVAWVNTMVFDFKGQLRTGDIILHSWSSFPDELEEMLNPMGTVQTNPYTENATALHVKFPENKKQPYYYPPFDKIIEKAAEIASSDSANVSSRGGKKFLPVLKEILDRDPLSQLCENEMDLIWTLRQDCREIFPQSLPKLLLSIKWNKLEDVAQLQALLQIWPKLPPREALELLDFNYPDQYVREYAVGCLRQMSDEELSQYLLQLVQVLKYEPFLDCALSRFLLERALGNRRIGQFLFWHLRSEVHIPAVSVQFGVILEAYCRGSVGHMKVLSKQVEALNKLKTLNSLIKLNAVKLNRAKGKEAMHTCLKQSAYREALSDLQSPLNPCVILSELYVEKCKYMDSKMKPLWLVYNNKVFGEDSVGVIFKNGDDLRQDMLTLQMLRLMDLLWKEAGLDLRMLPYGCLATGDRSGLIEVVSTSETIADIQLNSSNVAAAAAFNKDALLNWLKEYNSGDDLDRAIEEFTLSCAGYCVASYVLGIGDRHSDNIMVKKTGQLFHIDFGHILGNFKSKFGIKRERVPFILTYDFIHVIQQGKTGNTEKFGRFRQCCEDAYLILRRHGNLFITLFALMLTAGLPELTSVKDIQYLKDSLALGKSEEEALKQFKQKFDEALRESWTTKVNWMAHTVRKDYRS

Row | Structure (SMILES) | IC50 [1] [nM] | IC50 [2] [nM] | IC50 [3] [nM] | IC50 [4] [nM] | IC50 [5] [nM] | Stability [6] | clearance [7] [mL/min/kg] | bioavailability [8] [%]
1 | COCc1c(-c2ccccn2)c([C@H](C)Nc2ncnc(N)c2C#N)nc2ccc(F)cc12 | 4030 | 3.1 |  | 4950 | 16 |  |  | 
2 | COc1c(-c2ccccc2)c([C@H](C)Nc2ncnc(N)c2C#N)nc2ccc(F)cc12 | 8.2 | 0.8 | 420 | 11 | 1.2 |  |  | 
3 | C[C@H](Nc1ncnc(N)c1C#N)c1nc2ccc(F)cc2c([S+]([O-])CCO)c1-c1ccccc1 (some centres not stated) | 160 |  | 620 | 380 | 2.5 |  |  | 
4 | C[C@H](Nc1ncnc(N)c1C#N)c1nc2ccc(F)cc2c(N2CC(O)C2)c1-c1ccccn1 | 280 | 1.4 | 1210 | 510 | 18 |  |  | 
5 | C[C@H](Nc1ncnc(N)c1C#N)c1nc2ccc(F)cc2c(N2CCOCC2)c1-c1ccccn1 | 80 | 1.2 | 830 | 200 | 1.2 |  |  | 
6 | C[C@H](Nc1ncnc(N)c1C#N)c1nc2ccc(F)cc2c(-c2ccccn2)c1-c1ccccn1 |  |  |  |  |  |  | 0.95 | 51
7 | Cc1cccnc1-c1c(-c2ccccn2)c([C@H](C)Nc2ncnc(N)c2C#N)nc2ccc(F)cc12 | > 20000 |  | > 20000 | > 20000 | 15 |  | 3.5 | 
8 | CC(Nc1ncnc(N)c1C#N)c1nc2ccc(F)cc2c(O)c1-c1ccccc1 (racemic) | > 20000 | 2.8 | > 20000 | 210 | 16 |  | 11.7 | 15
9 | CC(Nc1ncnc(N)c1C#N)c1nc2ccc(F)cc2cc1-c1ccccn1 (racemic) | > 20000 |  | > 20000 | 1100 | 8.8 |  |  | 
10 | CC(Nc1ncnc(N)c1C#N)c1nc2ccc(F)cc2c(Cl)c1-c1ccccn1 (racemic) | 230 | 11 | 1370 | 250 | 4 |  |  | 
11 | CC(Nc1ncnc(N)c1C#N)c1nc2ccc(F)cc2c(N(C)C)c1-c1ccccn1 (racemic) | 710 | 3.6 | 1150 | 290 | 1.4 |  |  | 
12 | CC(Nc1ncnc(N)c1C#N)c1nc2ccc(F)cc2c(C#N)c1-c1ccccn1 (racemic) | 240 | 12 | 4400 | 1420 | 8.3 |  |  | 

Other lines, results leading:

Row | IC50 [1] [nM] | IC50 [2] [nM] | IC50 [3] [nM] | IC50 [4] [nM] | IC50 [5] [nM] | Stability [6] | clearance [7] [mL/min/kg] | bioavailability [8] [%] | Structure (SMILES)
13 | 500 | 0.5 | 900 | 19 | 0.2 |  |  |  | C[C@H](Nc1ncnc(N)c1C#N)c1nc2ccc(F)cc2c(NCCS(C)(=O)=O)c1-c1ccccc1
14 | 510 | 0.1 | 920 | 220 | 0.7 | Unstable | 167 |  | C[C@H](Nc1ncnc(N)c1C#N)c1nc2ccc(F)cc2c(S(C)(=O)=O)c1-c1ccccc1
15 | 420 | 2.4 | 1080 | 13 | 0.6 |  |  |  | COCCNc1c(-c2ccccc2)c([C@H](C)Nc2ncnc(N)c2C#N)nc2ccc(F)cc12
16 | 5000 |  | 1600 | 1600 | 1.7 |  |  |  | C[C@H](Nc1ncnc(N)c1C#N)c1nc2ccc(F)cc2c(NCCN(C)C)c1-c1ccccc1
17 | 460 | 3.1 | 1200 | 120 | 0.4 |  |  |  | CC(Nc1ncnc(N)c1C#N)c1nc2ccc(F)cc2c(NCCO)c1-c1ccccc1 (racemic)
